Assay outcomes deposited in PubChem by Broad Institute.
RAD52 anneal inh – inhibitors of human RAD52 DNA annealing. P43351. recombinant RAD52 DNA annealing, FRET fluorescence. inhibition, % at 18.7 µM. 360,000 compounds, 0.46% hits. AID 651710;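 active = every replicate showing at least 50% inhibition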
RAD54 branch – inhibitors of human RAD54 branch migration. Q92698. RAD54 Holliday junction branch migration, FAM/BHQ fluorescence. inhibition, % at 10.4 µM. 360,000 compounds, 0.14% hits;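 active = mean normalized replicate activity at least 40 and at least half of replicates scoring 40 or more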;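 note: 0% = median of neutral control wells and 100% = median of positive control wells; inhibitors cause a drop in the FAM fluorescence signal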
PDI inh – inhibitors of human protein disulfide isomerase. P07237. PDI insulin aggregation turbidity, A650, 90 min. inhibition, % at 10 µM. 350,000 compounds, 0.052% hits;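 active = mean inhibition across replicates of 30% or more, whatever share of single replicates reach that level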
CAL PDZ FP-1 – blocks peptide binding to the human CAL PDZ domain | purified CAL PDZ, TMR-peptide fluorescence polarization, 1 h | Q9HD26 | AID 602252 | inhibition, % at 24.9 µM | 300,000 compounds, 0.92% hits;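 active = mean inhibition of at least 30% with at least half of replicates also reaching 30%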;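 note: 0% = DMSO neutral control and 100% = excess unlabeled competitor peptide PRC23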
ERp5 inh – blocks human ERp5 reductase activity on insulin. Q15084. ERp5 insulin aggregation, absorbance 650 nm, 90 min. inhibition, % at 9.99 µM. 350,000 compounds, 0.05% hits. AID 651711;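 active = mean replicate inhibition above about 25%, with every replicate also reaching it, limit read from the data, passing the limit was not always enough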
Target sequence (Q15084 whole entry, looked up): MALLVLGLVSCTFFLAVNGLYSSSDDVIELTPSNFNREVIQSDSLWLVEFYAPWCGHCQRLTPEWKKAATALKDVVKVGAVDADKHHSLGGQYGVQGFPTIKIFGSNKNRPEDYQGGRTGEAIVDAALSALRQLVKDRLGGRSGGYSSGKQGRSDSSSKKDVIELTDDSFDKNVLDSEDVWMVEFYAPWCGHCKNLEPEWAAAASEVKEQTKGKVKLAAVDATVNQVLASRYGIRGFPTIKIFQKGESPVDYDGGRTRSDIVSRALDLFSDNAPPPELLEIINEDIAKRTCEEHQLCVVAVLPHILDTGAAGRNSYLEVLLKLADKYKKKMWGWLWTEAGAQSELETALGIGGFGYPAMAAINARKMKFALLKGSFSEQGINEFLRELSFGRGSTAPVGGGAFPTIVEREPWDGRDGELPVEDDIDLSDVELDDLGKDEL
CAL PDZ FP-2 – inhibitors of human CAL PDZ peptide binding; Q9HD26; purified CAL PDZ, TMR-peptide fluorescence polarization, 1 h; inhibition, % at 20 µM; 330,000 compounds, 0.02% hits;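 active = highest replicate inhibition of at least 40%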;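 note: plate controls were DMSO neutral control wells for no effect and unlabeled competitor peptide control wells for full effect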
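Assay system – tagged CAL PDZ protein CerCALP, purified · Timing – 1 h at RT · Compound – single point, 20 µM · Measured by – fluorescence polarization from S- and P-plane intensities, G-factor corrected · Evaluation – inhibition from polarization loss · Probe or stimulus – TMR reporter peptide T*-PRC34 · Buffer or medium – pH 7.4 phosphate-saline buffer, reducing agent, detergent, IgG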
Starred values were filed as active, the others as inactive; nt = not tested or not shown; ! = repeats disagree. A selection: hits, their analogues and other compounds. The true share with any hit is near 1%.

SMILES	RAD52 anneal inh	RAD54 branch	PDI inh	CAL PDZ FP-1	ERp5 inh	CAL PDZ FP-2
Cc1c(C)n(Cc2ccccc2)c2ccc(C(=O)NCCN3CCOCC3)cc12	16	-11	3	1	-4	0
CO[C@@H]1CN(C)C(=O)c2cc(NC(=O)c3cnccn3)ccc2OC[C@H](C)N(CCc2ccccc2)C[C@H]1C	-6	0	nt	nt	1	nt
O=C(CCC1CCCCC1)NCCN1C2=NC[C@H](Cc3ccc(O)cc3)N2C[C@H]1Cc1ccc(O)cc1	15	0	34*	14	0	-4
CC(=O)n1nc(-c2ccncc2)nc1SCC(=O)Nc1cccc(Cl)c1	-100	-4	-9	45*	-3	-2
CN1CCC(OC(=O)COc2ccc(F)cc2)CC1	-20	-2	-2	47*	4	11
CC(C)C#Cc1cnc2c(c1)C(=O)N([C@@H](C)CO)C[C@H](C)[C@@H](CN(C)C(=O)CN1CCOCC1)O2	-8	3	nt	nt	0	nt
Cc1ccc2sc(N(CCCN(C)C)C(=O)c3ccc(S(=O)(=O)N(C)C)cc3)nc2c1C	12	nt	-6	5	-5	-2
O=C(C1CCOCC1)N1[C@H](CO)[C@@H](c2ccccc2)C12CN(Cc1cccnc1)C2	-5	nt	nt	nt	3	nt
C[C@@H]1CCCCO[C@@H](CN(C)Cc2ccc(C(F)(F)F)cc2)[C@H](C)CN([C@@H](C)CO)C(=O)c2cc(NS(=O)(=O)c3ccc(Cl)cc3)ccc2O1	-1	-6	nt	nt	0	nt
COCC(=O)N(C)C[C@@H]1Oc2ncc(-c3ccc(F)cc3)cc2C(=O)N([C@@H](C)CO)C[C@H]1C	8	-10	nt	nt	3	nt
COc1ccc(C#Cc2ccc([C@H]3[C@H]4CN(C)CCCCN4[C@H]3CO)cc2)cc1	52*	-2	nt	nt	3	nt
COC(=O)c1ccccc1S(=O)(=O)Oc1ccc(-c2ccc(C(=O)O)cc2)cc1	0	-6	-6	-2	1	-1
CNC[C@@H]1Oc2ccc(NC(=O)Nc3ccc(F)cc3)cc2CC(=O)N([C@@H](C)CO)C[C@@H]1C	6	11	nt	nt	1	nt
O=c1c2cc3c(cc2[nH]c(=S)n1CCN1CCOCC1)OCO3	nt	1	-1	45*	nt	nt
CC(Oc1ccc2c3c(c(=O)oc2c1)CCCC3)C(=O)NCCN1CCOCC1 (centres undefined)	-16	-2	14	-3	4	-1
CCCCC(=O)Nc1ccc2c(c1)oc1ccccc12	nt	nt	1	56*	nt	-2
CN(c1ccc(OCC(=O)N2CCC(C(N)=O)CC2)cc1)S(=O)(=O)c1cccs1	nt	-2	-5	62*	nt	0
O=C(NNC(=O)c1ccc(NC(=O)c2ccccc2)cc1)c1ccc(F)cc1	4	-1	-1	48*	4	-1
N=C1/C(=C\c2ccc(-c3cccc(Cl)c3)o2)C(=O)N=C2SC=C(c3ccccc3)N12	-25	nt	-4	-1	0	-3
O=C(Nc1ccnn1C1CCN(CC2CC=CCC2)CC1)c1ccccc1Cl (centres undefined)	-5	3	0	51*	-3	1
O=C(Nc1ccc(S(=O)(=O)N2CCCC2)cc1)c1ccc(OCC2CCCO2)cc1 (centres undefined)	-7	7	1	53*	0	-3
O=C(O)CCCCCN1C(=O)CCC1=O	nt	-5	4	45*	nt	nt
CCC(C)(C(=O)NC1CCCCC1)N(C(=O)CNC(C)=O)c1c(C)n(C)n(-c2ccccc2)c1=O (centres undefined)	nt	-21	0	2	nt	-2
O=c1c2c(O)cc(O)cc2oc2c(O)ccc(O[C@H]3O[C@@H](CO)[C@H](O)[C@@H](O)[C@@H]3O)c12	-1	13	2	-4	0	-1
CCOC(=O)Cc1nnc(Nc2cccc(C)c2)c2ccccc12	nt	nt	2	-7	nt	-1
SMILES	RAD52 anneal inh	RAD54 branch	PDI inh	CAL PDZ FP-1	ERp5 inh	CAL PDZ FP-2
Cc1cccc(OCC(=O)N2CCCc3ccccc32)c1	-13	nt	2	71*	2	11
CCCCNS(=O)(=O)c1ccc2nc(SCC(=O)Nc3sccc3C#N)[nH]c2c1	nt	-11	13	35*	nt	nt
C[C@@H]1CN([C@H](C)CO)C(=O)Cc2cc(NC(=O)Nc3ccc(F)cc3)ccc2O[C@@H]1CN(C)Cc1ccc(Cl)c(Cl)c1	0	-2	nt	nt	6	nt
COc1cc(CNC(C)c2ccccc2)cc(Br)c1OCc1ccccc1 (centres undefined)	-3	0	6	-4	-6	nt
CCn1ncc([N+](=O)[O-])c1C(=O)Nc1cc(C)on1	nt	nt	3	-4	nt	1
CCC(=O)Nc1ccc2c(c1)C(=O)N(C)[C@H]1CC[C@H](CC(=O)NCC3CC3)O[C@H]1CO2	5	0	nt	nt	60*	nt
COc1cc2c(cc1OC)C1Cc3ccc(OC)c(OC)c3CN1CC2 (centres undefined)	nt	6	-5	-1	nt	-1
COc1ccc(NC(=O)N(C)C[C@@H]2Oc3ccc(NC(=O)C4CCCCC4)cc3CC(=O)N([C@@H](C)CO)C[C@H]2C)cc1	-20	-5	nt	nt	0	nt
COc1ccc(CN(C)C[C@@H]2Oc3ccc(NC(=O)Nc4ccc5c(c4)OCO5)cc3C(=O)N([C@@H](C)CO)C[C@H]2C)cc1	15	61*	nt	nt	-2	nt
COc1ccc(C)c2sc(N(CCCN(C)C)C(=O)c3ccc(S(=O)(=O)N4CCc5ccccc5C4)cc3)nc12	95*	-1	3	2	4	0
O=C(NCCCN1CCOCC1)c1ccc(/C=C2\Oc3ccccc3N(Cc3ccccc3F)C2=O)cc1	-11	3	-15	-2	2	-2
CO[C@H]1CN(C)C(=O)c2cc(NC(=O)CC(F)(F)F)ccc2OC[C@H](C)N(C(=O)C2CC2)C[C@@H]1C	-10	nt	nt	nt	42*	nt
Cc1ccc(C(C(=O)NC(C)(C)C)N(CC2CCCO2)C(=O)CCC(=O)Nc2ccccn2)cc1 (centres undefined)	-10	-8	14	84*	3	0
CCCNC(=O)CCc1c(C)nc2nc(-c3cc(OC)cc(OC)c3)nn2c1C	nt	-3	4	46*	nt	-1
CCN(CC)CCNS(=O)(=O)c1ccc(Cl)cc1	nt	-21	-3	0	nt	-2
Cc1nnc(SC(C(=O)Nc2ccc(Cl)c([N+](=O)[O-])c2)c2ccccc2)[nH]c1=O (centres undefined)	-16	-2	4	62*	2	20
CCN(CC)CCN1C(=O)C(=O)/C(=C(/O)c2c(C)[nH]c(C(=O)OC)c2C)C1c1ccccc1 (centres undefined)	nt	1	-9	-8	nt	-3
O=C(C[C@@H]1CC[C@@H]2[C@H](COC[C@@H](O)CN2Cc2nccs2)O1)NCc1ccc(Cl)cc1	0	4	nt	nt	2	nt
c1cc(-c2nnc(-c3ccncc3)o2)ccn1	nt	nt	-1	49*	nt	nt
